MC4R antag cAMP: MC4R antagonists of cAMP signaling, primary screen, cell-based, TR-FRET, antagonist arm of biased-ligand search; Melanocortin receptor 4 (Homo sapiens), P32245; inhibition, % at 6.5 µM; 360,000 compounds, 0.48% hits; MC4R-expressing cells, MTII-stimulated cAMP, LANCE TR-FRET;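 active = inhibition above its plate's cutoff, the mean of tested wells on that plate plus 3 SD, cut at about 29% in these data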;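 also: 0% = Melanotan II alone and 100% = Melanotan II plus saturating MCL0020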
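Material: U2OS-MC4R stable cell line | Reagent: Melanotan II challenge after compound preincubation | Doses: One concentration, 6.5 µM nominal | Incubation: 30-min compound preincubation, 1-h Melanotan II challenge, 1-h detection, room temperature | Signal: TR-FRET cAMP assay | Replicates: One well per compound, no replicates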
PG9 binder: binders of HIV-1 gp120 antibody PG9, primary screen, biochemical, TR-FRET. HIV-1 gp120 / PG9 antibody interaction. TR-FRET gp120-PG9 antibody binding. inhibition, % at 6.7 µM. 360,000 compounds, 0.43% hits. AID 624416, 2012; in the data active = inhibition above about 8.5%
MC4R ag barr: MC4R agonists recruiting beta-arrestin, primary screen, cell-based, luminescence, agonist arm of biased-ligand search; Melanocortin receptor 4 (Homo sapiens), P32245; U2OS MC4R beta-arrestin complementation; percent of melanotan II response, DMSO zero; activation, % at 8.9 µM; 360,000 compounds, 0.98% hits; AID 540308, 2011;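 active = activation above a per-plate cutoff, the mean activation of sample wells on that plate plus 3 SD, cut at about 8% in these data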
NTR1 agonist: agonists of human NTR1, primary screen, imaging, U2OS cells, beta-arrestin-GFP, high content. NTR1-U2OS beta-arrestin-GFP spot imaging, agonist mode. activation, % at 20 µM. 330,000 compounds, 0.17% hits;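 active = activation at or above 40% of the spot to cytoplasm intensity ratio, with at least 20 cells analyzed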;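 also: 0% = DMSO without peptide and 100% = 100 nM NTR1 peptide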
Rev-erbA mod: modulators of Rev-erb alpha DNA binding, primary screen, biochemical, FITC-DNA, fluorescence polarization, uHTS; AID 1259318, 2017; Rev-erbα–FITC-DNA binding, 90 min; Nuclear receptor subfamily 1 group D member 1 (Homo sapiens), P20393; activity, % at 10 µM; 370,000 compounds, 0.79% hits;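 active = activity above about 14%, limit read from the data; passing the limit was not always enough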;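 also: 0% = DMSO wells with 35 nM protein and 100% = DMSO wells with 750 nM protein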
MC4R barr ag: MC4R beta-arrestin agonists, retest, confirmation, cell-based, luminescence, U2OS | 2,400 compounds, 31% hits | U2OS MC4R beta-arrestin recruitment; scaled DMSO 0%, Melanotan II 100% | AID 602192, 2012 | activation, % at 8.9 µM | shares compounds with MC4R ag barr;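 active = mean activation across replicates above the hit cutoff set in the earlier primary screen, cut at about 8% in these data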
MOR DOR agonist: agonists of MOR-DOR heterodimerization, counter-screen for MC4R biased agonist project, cell-based, luminescence; U2OS PathHunter beta-arrestin, beta-gal luminescence; percent of deltorphin B response, DMSO zero; AID 602194, 2012; 2,400 compounds, 5.8% hits; activation, % at 9.2 µM; shares compounds with MC4R ag barr;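 active = mean activation across replicates exceeds the hit threshold derived in the earlier primary screen, cut at about 18% in these data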;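 also: 100% = deltorphin B at 0.9 µM final and 0% = DMSO alone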
Target sequence (P35372 whole entry, looked up): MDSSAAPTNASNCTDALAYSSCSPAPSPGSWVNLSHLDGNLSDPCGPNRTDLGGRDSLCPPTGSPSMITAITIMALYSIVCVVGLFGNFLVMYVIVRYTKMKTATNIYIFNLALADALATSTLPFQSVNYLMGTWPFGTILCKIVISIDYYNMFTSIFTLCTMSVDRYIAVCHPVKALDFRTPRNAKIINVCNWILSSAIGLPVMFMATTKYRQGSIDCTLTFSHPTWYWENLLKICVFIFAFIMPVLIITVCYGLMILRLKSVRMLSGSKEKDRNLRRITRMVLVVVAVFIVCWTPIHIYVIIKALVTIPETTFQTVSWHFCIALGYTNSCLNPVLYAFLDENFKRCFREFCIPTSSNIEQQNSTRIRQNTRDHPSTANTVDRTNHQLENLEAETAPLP
Target sequence (P41143 whole entry, looked up): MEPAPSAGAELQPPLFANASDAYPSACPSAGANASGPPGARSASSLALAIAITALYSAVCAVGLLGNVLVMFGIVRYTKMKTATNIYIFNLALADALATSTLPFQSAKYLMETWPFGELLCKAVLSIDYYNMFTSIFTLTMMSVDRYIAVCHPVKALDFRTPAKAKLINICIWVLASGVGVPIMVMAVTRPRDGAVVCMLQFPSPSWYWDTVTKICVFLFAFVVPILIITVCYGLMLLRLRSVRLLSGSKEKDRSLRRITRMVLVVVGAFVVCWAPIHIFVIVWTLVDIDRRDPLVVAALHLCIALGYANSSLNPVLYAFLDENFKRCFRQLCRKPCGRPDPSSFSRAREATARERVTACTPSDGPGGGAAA
Active calls of the source: *; . = not tested or not shown. Sampled rows, rich in hits. Any-hit rate of the full collection: about 2.5%.

SMILES	MC4R antag cAMP	PG9 binder	MC4R ag barr	NTR1 agonist	Rev-erbA mod	MC4R barr ag	MOR DOR agonist
CC(=O)c1cccc(NC(=O)c2ccccc2OCc2ccc(F)cc2)c1	-10	1	14*	0	5	-1	4
O=C(O)CCCN1C(=O)/C(=C/c2cn(-c3ccccc3)nc2-c2cccs2)SC1=S	19	1	9.9*	.	-2	6	1
O=c1c2cc(Cl)ccc2[nH]c(=S)n1Cc1cccs1	0	1	10*	10	13	0	4
O=c1c2ccccc2nc(SCc2nc3ccccc3s2)n1Cc1ccco1	21	-2	11*	3	2	-2	5
COC(=O)c1ccc(C2/C(=C(\O)c3cccc(OC)c3)C(=O)C(=O)N2CCCN(C)C)cc1 (stereo unspecified)	-1	0	-1	-1	0	.	.
COc1ccccc1NC(=S)NC(=O)c1ccc(Cn2cc(Br)cn2)cc1	-24	0	24*	5	-5	12*	12
COc1cc(/C=C/C(=O)OCC(=O)Nc2cc(C(F)(F)F)ccc2N2CCOCC2)ccc1O	3	-1	24*	7	7	5	15
COC(=O)c1sccc1N/N=C/c1cccc(OC)c1O	2	0	14*	8	-1	0	6
Cc1[nH]c2ccccc2c1C(=O)CSc1ccc(Cl)cc1	-11	-2	12*	1	9	3	6
COC(=O)[C@]12C[C@H](CC(=O)NCCCCc3ccccc3)C(=O)N(Cc3ccc4c(c3)OCO4)C1=C[C@H](C(C)C)O[C@@H]2C1CC1	.	.	.	.	1	.	.
O=C(CN1C(=O)NC(Cc2ccccc2)C1=O)Nc1ccc(F)cc1 (stereo unspecified)	6	-1	-2	-1	-1	.	.
COc1ccc2c(c1)[C@@]1(NCCc3c1[nH]c1ccc(OC)cc31)C(=O)N2	.	.	.	.	0	.	.
Cc1cc(NC(=O)Cn2nc(-c3cccs3)ccc2=O)cc(C)c1Br	-14	0	-2	2	6	.	.
O=C1CCc2cc(S(=O)(=O)N3CCN(c4ccc(F)cc4)CC3)cc3c2N1CC3	-4	2	13*	-2	-3	3	4
CCOc1ccc(NC(=S)NC(=O)/C=C/c2ccc(C)cc2)c([N+](=O)[O-])c1	-18	-2	38*	-1	3	17*	6
S=c1[nH]nc(C2CC2c2ccc(Cl)cc2)n1-c1ccc(Cl)cc1 (stereo unspecified)	1	-1	11*	2	-1	4	7
Cc1ccc(CN2CC(C(=O)Nc3nnc(SCc4c(Cl)cccc4Cl)s3)CC2=O)cc1 (stereo unspecified)	2	2	29*	7	-2	8	4
COc1ccc(CC(N)c2csc(NC(=O)NCc3ccccc3)n2)cc1 (stereo unspecified)	7	-1	3	.	2	.	.
COc1ccccc1NC(=O)Nc1nc(C(N)Cc2ccc(Cl)cc2)cs1 (stereo unspecified)	7	0	13*	.	10	22*	10
CN(C)CCNc1ccc(CO)c2sc3ccc(O)cc3c(=O)c12	-19	-9	-1	.	11	.	.
COc1cc(-c2nnc3sc(-c4cccs4)nn23)cc(OC)c1OC	-29	0	15*	1	-18	-1	6
CCCCN(C)C(=O)c1ccc(Nc2nc(C(N)CCc3ccccc3)cs2)nc1 (stereo unspecified)	-1	1	2	.	-2	.	.
CC(C)C[C@H]1CN=C(Nc2ccccc2)N1CC1CCCC1	6	0	-2	-2	-4	.	.
O=C1OC(c2ccc(O)cc2)(c2ccc(O)cc2)c2ccccc21	6	0	6	-2	-5	.	.
Cc1ccc(NC(=O)c2sc(N)nc2-c2ccc([N+](=O)[O-])cc2)cc1C	1	-1	11*	-2	-4	4	7
SMILES	MC4R antag cAMP	PG9 binder	MC4R ag barr	NTR1 agonist	Rev-erbA mod	MC4R barr ag	MOR DOR agonist
CC1CCC(C(C)C)C(OC(=O)C[n+]2cc(-c3ccc(Cl)cc3)n3c2CCC3)C1 (stereo unspecified)	14	1	17*	5	-7	4	4
Cc1ccc(-c2nn(CC(=O)NCc3cc(-c4nn(C)c(=O)c5ccccc45)ccc3C)c(=O)c3ccccc23)cc1	4	0	16*	12	-8	25*	6
CN1CCN(C2=CC3=CC(=C(C#N)C#N)CCC3CC2)CC1 (stereo unspecified)	-24	.	15*	.	.	14*	7
CC(=O)c1ccc(NC(=O)COC(=O)/C=C/c2cccs2)cc1	-3	2	-2	2	-5	.	.
Cc1nc(NC(=O)c2cc3ccccc3o2)ccc1Br	0	-9	11*	2	18	0	3
N#CC(=Cc1ccc(-c2ccccc2)cc1)C(=O)c1ccccc1	.	-1	.	.	2	.	.
COc1ccc(-c2nc3c(Br)c(N)c(Br)cc3o2)cc1	9	.	11*	2	0	8	4
COc1ccccc1NC(=O)COC(=O)c1cc2ccccc2cc1O	5	-1	17*	7	5	1	6
COc1ccc(CC(N)c2csc(NC(=O)Nc3cccc(C(F)(F)F)c3)n2)cc1 (stereo unspecified)	2	-1	0	.	-3	.	.
O=C1NC2(NN1c1ccccc1)C1CC3CC(C1)CC2C3 (stereo unspecified)	15	1	18*	-1	5	3	5
O=C(Nc1ccc2c(c1)OCO2)c1cc(-c2cccc(O)c2)on1	-1	-1	-3	0	10	.	.
C=CC[C@@H](CC(=O)N[C@@H](CO)Cc1ccccc1)C(=O)N[C@@H](COC(=O)[C@@H](CC=C)CC(=O)OC(C)(C)C)Cc1c[nH]c2ccccc12	9	0	15*	2	0	3	5
Cc1ccc(-c2ccc(/C=N\NC(=O)C3C(=O)NCC3c3ccccc3)o2)cc1Cl (stereo unspecified)	2	-2	13*	9	0	5	2
CCCCC1=CC2=C(c3ccco3)C(=O)C(C)(OC(=O)c3ccc(OC)cc3)C(=O)C2=CN1Cc1ccc(OC)cc1 (stereo unspecified)	.	.	.	0	.	.	.
CN(c1ccccc1)c1ccc(/C=C/[N+](=O)[O-])cc1	10	-1	-4	.	-1	.	.
O=C(O)CCCC[n+]1ccccc1	.	0	.	.	-1	.	.
CC1CCN(S(=O)(=O)c2ccc(NC(=O)Cn3nnc(-c4ccccc4F)n3)cc2)CC1	-6	1	12*	9	-3	15*	7
